core dimer inh: HCV core protein dimerization inhibition | actives 0.33% (n = 300,000) | inhibition, % at 5 µM | TR-FRET GST/Flag-core106 dimerization, 1536-well | AID 1899;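 active = inhibition above the mean of all tested compounds plus 3 SD, set per screening campaign, cut at about 45% in these data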
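test system = GST/Flag-tagged HCV core106 proteins | probe or stimulus = Eu donor and XL665 acceptor anti-tag antibodies | times = compound-protein-antibody incubation 4 h at 22.5 °C | signal = TR-FRET, excitation 340 nm, emission 617 and 671 nm | measure = percent inhibition of core106 dimerization signal | controls = wells lacking GST-core106 and wells with excess unlabelled core106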
Vif inh: blocks HIV Vif function; HEK293T cells, Vif self-association by quenched fluorescence, imaging, 24 h; inhibition, % at 7.49 µM; AID 602346; actives 0.35% (n = 340,000); in the data active = inhibition above about 50%, passing the limit was not always enough
NR2E3 ag-1: activates human photoreceptor nuclear receptor NR2E3. actives 0.12% (n = 320,000). AID 2300. Q9Y5X4. inhibition of corepressor binding, % at 4.78 µM. GST-NR2E3/biotin-RetCOR TR-FRET, 1536-well;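 active = percent inhibition above the cutoff of mean plus 3 SD of all tested compounds, set per screening campaign, cut at about 20% in these data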;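 also: 0% = DMSO wells and 100% = biotin wells as full block of FRET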
Target sequence (Q9Y5X4 whole entry, looked up): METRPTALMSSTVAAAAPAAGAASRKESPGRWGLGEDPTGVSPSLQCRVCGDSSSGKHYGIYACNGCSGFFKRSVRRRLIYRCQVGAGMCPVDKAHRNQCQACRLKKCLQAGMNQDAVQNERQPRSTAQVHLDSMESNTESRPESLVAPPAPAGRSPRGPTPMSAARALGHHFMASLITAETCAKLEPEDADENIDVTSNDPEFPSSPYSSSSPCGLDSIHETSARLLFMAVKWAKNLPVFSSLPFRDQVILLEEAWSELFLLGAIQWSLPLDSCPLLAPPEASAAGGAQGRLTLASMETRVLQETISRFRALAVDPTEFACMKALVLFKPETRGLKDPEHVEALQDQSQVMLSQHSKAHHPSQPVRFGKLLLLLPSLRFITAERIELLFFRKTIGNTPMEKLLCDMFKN
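Format: 1536-well format; test system: GST-NR2E3 and biotin-RetCOR proteins; read-out basis: percent inhibition of TR-FRET ratio; timing: 5 h incubation at 4 °C; detection: time-resolved FRET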
NR2E3 ag-2: agonists of human NR2E3 nuclear receptor; inhibition of corepressor binding, % at 3.98 µM; CHO-S Gal4-NCOR/VP16-NR2E3 two-hybrid, luciferase; actives 0.35% (n = 360,000);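 active = inhibition above the mean of all tested compounds plus 3 SD, cut at about 70% in these data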;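 also: 0% = DMSO with NR2E3 transfected cells and 100% = cells lacking NR2E3 construct; higher means lower luciferase signal from less NR2E3 corepressor binding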
MT1-MMP act inh: blocks activation of human MT1-MMP; GFP/RFP ratio change, % at 20 µM; actives 0.061% (n = 360,000); HT1080 RFP-PRO-GFP cells, GFP/RFP ratio fluorescence, overnight; percent of plate control window, DMSO zero; P50281;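 active = GFP/RFP ratio change of at least 30% with cell ATP level not reduced by more than half and red fluorescence within 50% of control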
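Assay system: HT1080 cells carrying an RFP-PRO-GFP reporter | Dosing: Single dose of 20 µM compound, 1% DMSO final | Incubation: Cells overnight before dosing, compound overnight, 37 °C, 5% CO2 | Evaluation: GFP/RFP fluorescence ratio | Control set: DMSO and RFP-L50D-GFP cell wells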
DAGLB inh: diacylglycerol lipase beta (human) inhibition; actives 0.059% (n = 340,000); inhibition, % at 5.17 µM; HEK293T DAGLB membrane lysate, EnzChek fluorogenic substrate; in the data active = inhibition above about 34%;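 also: 0% = enzyme with vehicle and 100% = wells lacking enzyme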
NR2E3 ag conf: confirmation of human NR2E3 agonists; shares compounds with NR2E3 ag-2; CHO-S mammalian two-hybrid NR2E3-NCOR, luciferase luminescence; inhibition, % at 3.98 µM; actives 51% (n = 2,300); AID 624378;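 active = average inhibition above a cutoff equal to the mean inhibition of all tested compounds plus one SD, cut at about 70% in these data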;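 also: 0% = DMSO in NR2E3 cells and 100% = DMSO in cells lacking NR2E3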
VP16 counter: reduces GAL4-VP16 reporter signal in NR2E3 counterscreen; CHO-S GAL4-VP16 luciferase reporter, luminescence; actives 29% (n = 2,300); shares compounds with NR2E3 ag-2; AID 624379; inhibition, % at 3.98 µM;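 active = mean inhibition above a cutoff equal to the average over all tested compounds plus one standard deviation, cut at about 70% in these data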;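 also: luciferase from a UAS reporter driven by GAL4-VP16 transactivation; 0% = DMSO with VP16-transfected cells and 100% = DMSO with cells lacking VP16; higher means less reporter light so more repression of VP16 activity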
Starred values were filed as active, the others as inactive; x = no result shown. Hits are enriched below; roughly 1.1% of the tested compounds scored in any of these assays.

SMILES	core dimer inh	Vif inh	NR2E3 ag-1	NR2E3 ag-2	MT1-MMP act inh	DAGLB inh	NR2E3 ag conf	VP16 counter
Cc1cc(C(=O)NC2CCCc3c2cnn3-c2ccc(C)c(C)c2)n(C)n1 (stereo unspecified)	-4	-12	0	111*	5	0	98*	88*
C[C@]12CCC(=O)CC1=CCC1C3CC=C(C#N)[C@@]3(C)CC[C@@]12O (stereo partly specified)	-1	12	1	13	2	-3	x	x
COCCNC(=O)NC1(C(F)(F)F)Oc2ccc(Cl)cc2O1 (stereo unspecified)	-5	19	1	5	3	2	x	x
CCOC(=O)C1CCN(C(=O)C2CCCN(S(=O)(=O)c3ccc(OCC)c(Cl)c3)C2)CC1 (stereo unspecified)	0	-3	-2	70	-8	-4	21	51
CCCc1ccc(S(=O)(=O)N2CCN(C(C)C(=O)NCc3ccc(OC)cc3)CC2)cc1 (stereo unspecified)	x	-11	1	49	10	-9	27	32
Cc1ccc(S(=O)(=O)Nc2ccc3cc([N+](=O)[O-])ccc3c2[N+](=O)[O-])cc1	x	-23	x	101*	14	21	100*	91*
CCOC(CN=c1nc(N(C)C)ss1)OCC	x	2	x	89*	1	1	17	3
Cc1ccc(-n2ncc3c2CCCC3NC(=O)c2ccoc2)cc1C (stereo unspecified)	12	-4	0	10	6	-2	x	x
CCOC(=O)c1ccc(S(=O)(=O)NC2CCC(C)CC2)cc1 (stereo unspecified)	x	-15	0	70	5	-8	51	51
CC(=O)OC1c2ccccc2C(=O)N1Cc1ccccc1 (stereo unspecified)	-18	4	-2	75*	-1	-4	-1	3
COc1cc(NS(=O)(=O)c2ccc(-n3cccn3)cc2)cc(OC)c1	x	-18	x	51	7	-2	55	47
Cc1ccc(N(CC(O)CN2CCOCC2)S(=O)(=O)c2ccc([N+](=O)[O-])cc2)cc1 (stereo unspecified)	0	0	0	12	2	-2	x	x
Cc1ccc(NC(=O)COC(=O)c2ccc(CN3CCCC3=O)cc2)c(Cl)c1	x	22	2	18	-3	-2	x	x
COc1ccc(Nc2nc(N3CCCC3)c3ccccc3n2)cc1	-15	24	7	51	4	5	51	30
NC(=O)c1nsc(C(=O)N(c2cccc(F)c2)C(C(=O)NC2CCCC2)c2ccco2)c1N (stereo unspecified)	1	12	8	-2	0	-1	x	x
O=C(NCc1ccccc1)c1ccc(S(=O)(=O)N2CCCC2)cc1	0	x	3	-18	9	-2	x	x
Cc1cccc(C(=O)N[C@H](C(=O)Nc2ncc(C)s2)C(C)C)c1	3	5	1	85*	-5	1	98*	23
O=C(CCl)Nc1c(C(=O)Nc2ccc3c(c2)OCCO3)oc2ccccc12	10	-7	2	51	4	-3	-101	-8
COCCn1c(SCC(=O)Nc2ccc(F)cc2F)nc2c([nH]c3ccccc32)c1=O	14	x	1	17	-3	0	x	x
CN(c1ccccc1)S(=O)(=O)c1cccc(NC(=O)c2ccncc2)c1	6	-22	-3	53	-2	1	38	45
Oc1ccc(Cl)c(CN2CCN(c3ncc(Cc4ccccc4)cn3)CC2)c1	x	x	x	x	4	x	x	x
CCC1(c2ccc(F)cc2)NC(=O)N(CC(=O)N(C)C2CCS(=O)(=O)C2)C1=O (stereo unspecified)	0	2	-1	-10	-1	0	x	x
Cc1cc(C)cc(N2CCCn3c2nc2c3c(=O)[nH]c(=O)n2C)c1	13	2	0	-2	2	-2	x	x
O=C1N[C@H](Cc2ccccc2)COC(=O)[C@H](Cc2ccc(F)cc2)CC/C=C/C[C@H]1CC(=O)N(CCO)Cc1ccccc1	x	-1	x	56	-8	2	69	-1
CCc1ccc(NC(=O)CC2C(=O)N(c3cccc(C)c3)C(=O)N2C2CC2)cc1 (stereo unspecified)	4	11	1	18	2	-1	x	x
SMILES	core dimer inh	Vif inh	NR2E3 ag-1	NR2E3 ag-2	MT1-MMP act inh	DAGLB inh	NR2E3 ag conf	VP16 counter
CCC(C)(C)c1ccc(Oc2ccc(N)cc2)cc1	x	8	x	61	-30	-2	60	70
CN(Cc1cccc2ccccc12)C(=O)c1cc(COc2c(F)cccc2F)on1	13	3	-3	-40	0	-5	x	x
CC(C)CNc1ncnc2c1ncn2[C@H]1CN(Cc2ccc(-c3ccccc3)cc2)C[C@@H](CO)O1	x	-40	x	63	15	x	89*	67
Nc1nonc1C(=O)NCCNCc1cc(Br)ccc1OCc1ccccc1F	0	-16	3	51	-2	-2	60	50
CC(C)(C)[C@H]1C=C(C(=O)Nc2ccccc2)O[C@@H](OCCCCO)C1	-4	2	0	65	3	-1	-3	-48
c1ccc(-c2nnc3sc(CN4CCc5ccccc54)cn23)cc1	1	-4	-1	51	-3	2	30	12
N#CC(C(=S)Nc1ccccc1)c1nc2ccccc2[nH]1 (stereo unspecified)	-5	-3	3	78*	0	9	-12	-15
O=C(c1cc(COc2ccc(F)cc2Cl)on1)N1CCN(C2CCCCC2)C(=O)C1	3	8	-1	57	5	-3	16	24
CCN(CC(=O)NCc1ccccc1Cl)CC(=O)Nc1c(F)cccc1F	-1	-3	7	-24	1	-1	x	x
Cc1c(C(=O)NCc2ccc(C(C)C)cc2)sc(=O)n1Cc1ccc(S(=O)(=O)N(C)C)cc1	x	-7	x	74*	7	x	87*	80*
CC(C)(C)c1ccc(CC(=O)N2CCC2(C)C(=O)Nc2ccc3[nH]ncc3c2)cc1 (stereo unspecified)	x	0	x	57	4	x	37	45
COc1nccc(NCc2ccccc2)c1C#N	-3	-2	3	-11	-2	x	x	x
O=C(OCn1ncc(Cl)c(Cl)c1=O)c1ccc(C(F)(F)F)cc1	x	-2	x	22	-3	4	x	x
COc1ccccc1N(Cc1ccccc1)S(=O)(=O)c1cccc(C(=O)Nc2ccc(C)cn2)c1	7	-2	-1	57	-8	-3	0	4

High-throughput results from PubChem.
